# T cruzi inh – blocks replication of Trypanosoma cruzi; T. cruzi beta-gal in NIH3T3, luminescence, 90 h; inhibition, % (test concentration not listed); actives 1.4% (n = 300,000);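 active means mean inhibition across valid replicates above about 55%, limit read from the data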;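 further: signal also drops with host cell toxicity which is not excluded here; 0% = plate median of DMSO wells and 100% = zero luminescence signal; higher percent means less beta-gal luminescence so fewer parasites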
#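 System – NIH/3T3 host cells with β-galactosidase reporter T. cruzi · Doses – single 50 nL compound addition per well in DMSO · Reagent – 5000 T. cruzi trypomastigotes/well · Medium – Low-serum DMEM with 2% FBS · Timing – ≥90 h infection period, 3 h prior cell attachment · Evaluation – parasite load inhibition, % · Technique – GalScreen luminescence, 60 min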
# Hsp70 act – transcriptional activators of Hsp70; activation, % at 10 µM; actives 0.04% (n = 200,000); HeLa Hsp70 promoter luciferase reporter, luminescence; scaled: vehicle 0, proteasome-inhibitor control 100%;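 active means activation above the mean across all tested compounds plus 3 SD, cutoff set per campaign, cut at about 5.5% in these data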;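 further: 100% = MG132 at 30 µM as the positive control and 0% = DMSO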
# HSF-1 act – increases HSF-1 driven luciferase reporter signal. NIH3T3-HGL HSF-1 luciferase reporter, MG132, 8 h; 100% = twice DMSO control signal. activation, % at 9 µM. actives 1.7% (n = 300,000). AID 504408;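 active means mean replicate activation of at least 50% with a set share of replicates each reaching 50%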;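 further: 0% = median of the neutral control wells and 100% = twice that signal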
# L major viab – Leishmania major promastigote growth inhibition. Leishmania major promastigotes, resazurin fluorescence viability. inhibition, % at 10 µM. actives 9% (n = 200,000). AID 1063; in the data active means inhibition above about 50%;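 further: promastigotes grown with compound for 44 hours at 28 °C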
# HSF1 inh – HSF1 inhibition. NIH3T3-HGL HSE-luciferase, MG132-induced, luminescence 8 h; active compounds read low. activity change, negative = inhibition, % at 7.5 µM (by protocol). actives 0.77% (n = 300,000). AID 2098;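 active means more than half of replicate wells show activity change below -50%, luminescence cut by over half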;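 further: luciferase reports HSF-1 transcriptional activity via heat shock element; 0% = median of DMSO wells and -100% = zero luminescence signal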
# Starred values were filed as active, the others as inactive; ? = inconclusive; nt = no result shown. This excerpt belongs to a sample that is enriched for hits.
SMILES,T cruzi inh,Hsp70 act,HSF-1 act,L major viab,HSF1 inh
CC1(C)C(=O)N(c2ccccc2)C1c1ccccc1O (stereo not given),-3,nt,13,nt,-2
O=C(CSc1nnc(-c2ccc(O)cc2)n1Cc1ccco1)c1ccccc1,-6,0,6,54*,0
CCCc1nc2oc3cc(OC)ccc3c(=O)c2c(=O)n1Cc1ccco1,6,0,10,14,4
Cc1ccc(CNC(=O)Cn2cnc3cc([N+](=O)[O-])ccc3c2=O)cc1,50,0,10,10,-5
COc1ccc(-c2csc(NC(=O)c3ccccc3NS(=O)(=O)c3ccc(F)c(F)c3)n2)cc1,35,0,24,49,2
COc1cccc(CC2(CO)CCCN(Cc3c(C)cc(C)cc3-n3cccn3)C2)c1 (stereo not given),6,0,12,34,0
CCOC(=O)c1c(C)n(-c2ccc(C)cc2)c2ccc(OCC(O)CN3CCN(C)CC3)cc12 (stereo not given),nt,0,nt,100*,nt
Cc1[nH][nH]c(=O)c1C(c1ccc(-c2ccc(C(=O)O)cc2)o1)c1c(C)[nH][nH]c1=O,nt,0,nt,-6,nt
c1ccc(C(c2ccccc2)c2noc(CN3CCC(c4ccncc4)CC3)n2)cc1,61*,0,-7,90*,5
CCOC(=O)C1CCCN(c2c(C(=O)c3ccccc3)cnc3ccccc23)C1 (stereo not given),0,0,2,51*,2
COc1cc(CC(=O)OCn2nnc3ccccc3c2=O)cc(OC)c1OC,-9,0,-12,-14,-5
Nc1c2c(nc3ccccc13)CCCC2=O,-3,nt,4,nt,0
Oc1ccccc1Cc1c(O)ccc2ccccc12,-13,nt,101*,nt,64
Cc1nc(-c2ccccc2)sc1C(=O)/C=C/c1ccc(Cl)cc1,-9,0,1,63*,-5
CN(C(=O)COC(=O)c1ccccc1OCc1ccc(Cl)cc1)c1c(N)n(Cc2ccccc2)c(=O)[nH]c1=O,4,nt,0,nt,-5
C=CCOC(=O)c1c(C)nc2cc3c(cc2c1C)OCO3,15,0,27,4,4
COc1ccccc1-c1cc(C(=O)N/N=C/c2ccc(C)s2)c2ccccc2n1,10,0,13,83*,3
O=C1COc2ccc(C(=O)/C=C/c3ccccc3)cc2N1,?,0,53*,84*,22
COc1cc(NC(=O)C2=C(N3CCOCC3)/C(=C/c3ccc(Cl)cc3)CC2)cc(OC)c1OC,15,-1,27,17,31
O=S(=O)(c1cccc(-c2nnc(SCc3nc4ccccc4s3)o2)c1)N1CCOCC1,-5,0,54*,5,54
Cc1cc(C)nc(Nc2nc(-c3ccccc3)cs2)n1,7,nt,-25,nt,-20
COCc1cc(C)nc(SCC(=O)Nc2ccccc2C)c1C#N,-3,0,-3,-1,-3
Cc1ncc(CO)c(/C=N/NC(=O)c2ccc(Br)cc2)c1O,-18,0,0,98*,-3
COc1ccccc1NC(=O)Cn1cnc2c1c(=O)n(C)c(=O)n2C,-10,0,13,0,0
Cc1noc(/C=C/c2cccs2)c1S(=O)(=O)N1CCC(C(=O)NCCCN2CCCC(C)C2)CC1 (stereo not given),24,0,1,96*,3
SMILES,T cruzi inh,Hsp70 act,HSF-1 act,L major viab,HSF1 inh
Cc1ccc(NC(=O)CSc2nnc(CNC(=O)c3ccco3)o2)cc1Cl,-1,nt,-8,nt,-1
COc1ccc(OC)c(/C=C2\SC(=S)N(Cc3cccnc3)C2=O)c1,-12,0,-14,82*,4
COc1ccccc1OCC(=O)NNC(=O)C(=O)N1CCCC1,-22,0,-5,-9,-2
COc1cccc(CCNC(=O)c2ccc(OC)c(OC3CCN(C(C)C)CC3)c2)c1,24,nt,-2,nt,-1
CCCCC(=O)C1CCN(Cc2ccccc2)CC1,8,0,-13,67*,-5
CC(Sc1nnc(NC2CCCCC2)s1)C(=O)Nc1ccc2c(c1)C(=O)c1ccccc1C2=O (stereo not given),-10,0,29,66*,16
O=C(CCCN1C(=O)/C(=C/c2cccc(Br)c2)SC1=S)Nc1cccnc1,26,0,4,40,7
CCOC(=O)c1sc2nccc(N(C)C)c2c1N=CNOCc1ccccc1,29,0,47,18,32
Cc1ccc2cc3cc(C(=O)NCc4ccco4)oc3nc2c1,-10,0,64*,5,28
COc1cc(Cl)c(C)cc1NC(=O)CSc1ccccc1,5,0,20,43,-2
Cc1nc2ccc(C(=O)N3c4ccccc4CC3C)cc2s1 (stereo not given),-4,0,7,0,-2
COc1ccc(Cn2c(SCc3ccc(C)cc3)nc3cc(OC)c(OC)cc3c2=N)cc1Cl,43,0,-37,100*,-26
COc1cc(/C=C/C(=O)N2CCCc3ccccc32)cc(OC)c1OC,1,0,13,50*,-2
Clc1ccc(CCNc2nc3ccccc3n3nnnc23)cc1,9,0,51*,-5,26
Cc1ccc(C(C(=O)NC2CCCC2)N2CCc3ccccc32)cc1 (stereo not given),15,0,58*,1,25
CCCOc1ccc2cc(C(=O)NCc3ccccc3)c(=O)oc2c1,0,nt,-68,nt,-61*
Cc1ccc(OCCN2CCNCC2)c([N+](=O)[O-])c1,-2,0,13,26,6
CC(C)[C@H](NC(=O)OC(C)(C)C)C(=O)NCC1CCC(C(=O)N[C@@H](Cc2ccccc2)C(=O)O)CC1 (stereo not given in full),-12,nt,-67,nt,-59*
CS(=O)(=O)N(Cc1ccc(C(=O)Nc2ccccc2Sc2ccccc2)cc1)c1ccccc1,30,0,23,4,14
CC(Sc1ccc(Cl)cc1)C(=O)Nc1ccc2c(c1)OCO2 (stereo not given),-5,0,-1,1,3
CC(C)(C)C(=O)Nc1nc(-c2ccc3c(c2)OCO3)cs1,5,0,54*,18,18
Cc1nonc1C(=O)N/N=C/c1ccc([N+](=O)[O-])o1,19,0,23,94*,13
CCOc1ccc2nc(NC(=O)c3ccc(OCC4CCCO4)cc3)sc2c1 (stereo not given),45,0,-2,86*,15
COc1ccc(-c2c(C)oc3c(CN4CCOCC4)c(O)ccc3c2=O)cc1,-3,nt,-4,nt,2
COCCn1c(=NC(=O)/C=C/c2ccccc2)sc2cc(NC(C)=O)ccc21,49,0,-1,28,3
